Reference: ChEMBL document CHEMBL3244069, “Synthesis and biological activities of arginine-vasopressin analogues designed from a conformation-activity approach” (1979)
Activity calls are given as the source filed them. The calls are words filed in the database; no cut-off is given here. Bridge positions count the residues as written; N and C are the ends. Square brackets hold non-standard residues; d marks the D form. Peptide text beside a SMILES is read from it. ΔPro = O=C(O)[C@@H]1C=CCN1; Mpa = O=C(O)CCS

Key:
Rattus norvegicus [1] = test: Induction in blood pressure in rat after single intravenous bolus injection; type: functional
Outline: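 Pressor assay in anesthetized male rats following the U.S. Pharmacopeia procedure. Specific activity obtained by the Schild four-point design against the U.S.P. posterior pituitary reference standard; results in units/mg on anhydrous peptide weight.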

Rattus norvegicus [2] = test: Antidiuretic effect in Brattleboro rat assessed as maximal depressions of urine flow after single intravenous bolus injection; type: functional
Gallus gallus = test: Reduction in vasomotor depression in chicken after single intravenous bolus injection; type: functional
Outline: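 Avian vasodepressor assay in conscious chickens (Coon method per U.S. Pharmacopeia, modified by Munsick et al.). Four-point Schild design against the U.S.P. posterior pituitary reference standard; results in units/mg on anhydrous weight.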

Rattus norvegicus [3] = species: Rattus norvegicus; test: Induction in uterus contraction in isolated rat uterine horns in vitro
Rattus norvegicus [4] = test: Induction in blood pressure in rat at 1.6 x 10^-12 mol, single intravenous bolus injection; type: functional, organism-based
Outline: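 Hydrated, Inactin-anesthetized male Sprague-Dawley rats with carotid artery cannulated; arterial pressure recorded on a physiograph after a single intravenous bolus of 1.6×10^-12 mol (21 microunits).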

Rattus norvegicus [5] = test: Reduction in fractional excretion of sodium in Sprague-Dawley rat at 1.6 x 10^-11 mol, single intravenous bolus injection; type: functional, organism-based; settings: in the assay text read “1.6 x 10^-12 mol” for “1.6 x 10^-11 mol”
Outline: (§1)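 Renal clearance in six male Sprague-Dawley rats, 250–275 g, under Inactin (10 mg/100 g ip), hydrated to 8% body weight with 2% ethanol/0.5% glucose. Infusion of 3% inulin, 1% mannitol, 0.6% NaCl, 2% alcohol at about 10 mL/h; 60 min equilibration; body temperature 37 °C. Urine volume determined gravimetrically, GFR from inulin (anthrone method), Na/K by flame photometry.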

Rattus norvegicus [6] = test: Decrease in glomerular filtration rate in Sprague-Dawley rat at 1.6 x 10^-11 mol, single intravenous bolus injection; type: functional, organism-based; settings: in the assay text read “1.6 x 10^-12 mol” for “1.6 x 10^-11 mol”; outline: as §1
Rattus norvegicus [7] = test: Reduction in urine flow in Sprague-Dawley rat at 1.6 x 10^-11 mol, single intravenous bolus injection; type: functional, organism-based; settings: in the assay text read “1.6 x 10^-12 mol” for “1.6 x 10^-11 mol”; outline: as §1
Rattus norvegicus [8] = test: Increase in urine osmolality in Sprague-Dawley rat measured per liter at 1.6 x 10^-12 mol, single intravenous bolus injection (reference value: 200 mosm)
Rattus norvegicus [9] = test: Increase in urine osmolality in Sprague-Dawley rat measured per liter at 4.2 x 10^-11 mol, single intravenous bolus injection (reference value: 200 mosm); type: functional
Rattus norvegicus [10] = test: Reduction in fractional excretion of sodium in Sprague-Dawley rat at 4.2 x 10^-11 mol, single intravenous bolus injection; type: functional, organism-based
Outline: (§2)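 Six male Sprague-Dawley rats (250–275 g), Inactin 10 mg/100 g i.p., hydrated to 8% body weight; carotid, jugular and bladder cannulated, 37 °C. Inulin/mannitol/NaCl infusion (300 mosm) ~10 mL/h, 60 min equilibration. Blood pressure from the carotid; urine volume weighed, four postinjection samples; GFR from inulin (anthrone); sodium by flame photometry.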

Rattus norvegicus [11] = test: Induction in blood pressure in rat at 4.2 x 10^-11 mol, single intravenous bolus injection; type: functional, organism-based; outline: as §2
Rattus norvegicus [12] = test: Reduction in urine flow in Sprague-Dawley rat at 4.2 x 10^-11 mol, single intravenous bolus injection; type: functional, organism-based; outline: as §2
Rattus norvegicus [13] = test: Decrease in glomerular filtration rate in Sprague-Dawley rat at 1.6 x 10^-12 mol, single intravenous bolus injection

SMILES	Activity (Rattus norvegicus [1]) [U/mg]	Activity (Rattus norvegicus [2]) [U/mg]	Activity (Gallus gallus) [U/mg]	Activity (Rattus norvegicus [3]) [U/mg]	Activity (Rattus norvegicus [4])	inhibition (Rattus norvegicus [5])	inhibition (Rattus norvegicus [6])	inhibition (Rattus norvegicus [7])	Activity (Rattus norvegicus [8]) [milliosmole]	Activity (Rattus norvegicus [9]) [milliosmole]	inhibition (Rattus norvegicus [10])	Activity (Rattus norvegicus [11])	inhibition (Rattus norvegicus [12])	inhibition (Rattus norvegicus [13])
N=C(N)NCCC[C@H](NC(=O)[C@@H]1C=CCN1C(=O)[C@@H]1CSSCCC(=O)N[C@@H](Cc2ccc(O)cc2)C(=O)N[C@@H](Cc2ccccc2)C(=O)N[C@@H](CCC(N)=O)C(=O)N[C@@H](CC(N)=O)C(=O)N1)C(=O)NCC(N)=O	240	4134	345	69	–	–	–	–	–	–	–	–	–	–
N=C(N)NCCC[C@H](NC(=O)[C@@H]1CCCN1C(=O)[C@@H]1CSSCCC(=O)N[C@@H](Cc2ccccc2)C(=O)N[C@@H](Cc2ccccc2)C(=O)N[C@@H](CCC(N)=O)C(=O)N[C@@H](CC(N)=O)C(=O)N1)C(=O)NCC(N)=O ([Mpa]FFQNCPRG-NH2; disulfide 1-6)	29	810	<1	0.3	–	–	–	–	–	–	–	–	–	–
N=C(N)NCCC[C@H](NC(=O)[C@@H]1C=CCN1C(=O)[C@@H]1CSSCCC(=O)N[C@@H](Cc2ccccc2)C(=O)N[C@@H](Cc2ccccc2)C(=O)N[C@@H](CCC(N)=O)C(=O)N[C@@H](CC(N)=O)C(=O)N1)C(=O)NCC(N)=O ([Mpa]FFQNC[ΔPro]RG-NH2; disulfide 1-6)	–	13000	2.9	6	inactive	Active	Active	Active	700	–	–	–	–	–
N=C(N)NCCCC(NC(=O)[C@@H]1CCCN1C(=O)[C@@H]1CSSCCC(=O)N[C@@H](Cc2ccc(O)cc2)C(=O)N[C@@H](Cc2ccccc2)C(=O)N[C@@H](CCC(N)=O)C(=O)N[C@@H](CC(N)=O)C(=O)N1)C(=O)NCC(N)=O (single isomer, unassigned) [DESMOPRESSIN]	395	1400	160	29	–	–	–	–	–	–	–	–	–	–
N=C(N)NCCC[C@H](NC(=O)[C@@H]1CCCN1C(=O)[C@@H]1CSSC[C@H](N)C(=O)N[C@@H](Cc2ccc(O)cc2)C(=O)N[C@@H](Cc2ccccc2)C(=O)N[C@@H](CCC(N)=O)C(=O)N[C@@H](CC(N)=O)C(=O)N1)C(=O)NCC(N)=O [VASOPRESSIN]	487	503	100	12	–	–	–	–	–	700	Active	Active	Active	Active
